Results on 11 compounds are retold here after ChEMBL document CHEMBL1137542, “Probing multivalent carbohydrate-lectin interactions by an enzyme-linked lectin assay employing covalently immobilized carbohydrates” (Bioorg Med Chem, 2007).

The test system of assay [1] is Triticum aestivum. In words: Inhibition of binding of HRP labeled WGA to immobilized porcine stomach […] relative to N-acetyl-glucosamine. Put shortly: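 IC50 measured in the PSM-coated ELLA (WGA-HRP 1 μg mL⁻¹ final, 60 min pre-incubation with inhibitor, 90 min at 37 °C, ABTS read at 405 nm, duplicate). Relative potency β is the GlcNAc IC50 divided by the ligand IC50, with GlcNAc set to β = 1.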

The nature of assay [2]: Inhibition of binding of HRP labeled WGA to immobilized N-acetyl-glucosamine. Set-up: species or system Triticum aestivum. A digest of the protocol: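 Covalent GlcNAc surface: amino plates activated with 0.5% 1,4-phenylene diisothiocyanate in DMSO for 3 h, then treated overnight with 1 mM spacer-linked GlcNAc amine at pH 10.1. Blocking was 1% BSA. WGA-HRP (1 μg mL⁻¹ final) was pre-incubated with inhibitor dilutions for 60 min at 37 °C, then incubated on the plates for 90 min at 37 °C. ABTS/H₂O₂ read at 405 nm. IC50 from % inhibition, duplicate.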

Assay [3] concerns Triticum aestivum. In words: Inhibition of binding of HRP labeled WGA to immobilized N-acetyl-glucosamine relative to N-acetyl-glucosamine. Put shortly:
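IC50 values come from the covalently immobilized GlcNAc ELLA (thiourea-linked spacer GlcNAc, WGA-HRP 1 μg mL⁻¹, 37 °C incubations, ABTS read at 405 nm, duplicate). β expresses potency relative to GlcNAc, with GlcNAc set to β = 1.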

Assay [4] can be described thus: Inhibition of binding of HRP labeled WGA to immobilized porcine stomach […]. On the set-up: species or system Triticum aestivum. Put shortly: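 Plates coated overnight at room temperature with porcine stomach mucin (4.12 μg mL⁻¹ in PBS, pH 7.3), then blocked with 1% BSA, 90 min at 37 °C. WGA-HRP (1 μg mL⁻¹ final) pre-incubated 60 min at 37 °C with serially diluted inhibitor, then 90 min at 37 °C on plates. ABTS/H₂O₂ read-out at pH 4.0, 30 min, stopped with H₂SO₄, A405. IC50 from % inhibition curves, duplicate.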

As a reminder, the IC50 is the concentration that gives 50% inhibition. Read a low IC50 as inhibition by little substance. As for `CC(=O)N[C@H]1[C@H](OC/C=C\COC(=O)NCCN(CCNC(=O)OC/C=C\CO[C@@H]2O[C@H](CO)[C@@H](O)[C@H](O)[C@H]2NC(C)=O)CCNC(=O)OC/C=C\CO[C@@H]2O[C@H](CO)[C@@H](O)[C@H](O)[C@H]2NC(C)=O)O[C@H](CO)[C@@H](O)[C@@H]1O`, the Activity in assay [1] is 40; in assay [3], 420. For the same compound, the results for the IC50 in assay [2] and in assay [4] were 0.055 µM and 25 mM, respectively.

Regarding `CC(=O)N[C@H]1[C@H](OC/C=C\COC(=O)NCc2ccc(CNC(=O)OC/C=C\CO[C@@H]3O[C@H](CO)[C@@H](O)[C@H](O)[C@H]3NC(C)=O)cc2)O[C@H](CO)[C@@H](O)[C@@H]1O`, the Activity in assay [1] worked out at 67; in assay [3] it was 260. Further, the 50% inhibitory concentration (IC50) in assay [2] came out at 0.088 µM; in assay [4], 15 mM.

Consider `CC(=O)N[C@H]1[C@H](OC/C=C\COC(=O)NCCCOCCCCOCCCNC(=O)OC/C=C\CO[C@@H]2O[C@H](CO)[C@@H](O)[C@H](O)[C@H]2NC(C)=O)O[C@H](CO)[C@@H](O)[C@@H]1O`, for which, in assay [1], the Activity is 17. The same compound displayed an IC50 in assay [4] of 60 mM.

With `C=CCO[C@@H]1O[C@H](CO)[C@@H](O)[C@H](O)[C@H]1NC(C)=O`, the Activity in assay [1] is 3.6; in assay [3], 2.3. For the same compound, the IC50 in assay [2] was 10 µM; in assay [4], 280 mM.

As for `CC(=O)N[C@H]1[C@H](OC/C=C\COC(=O)NCCCOCCOCCOCCCNC(=O)OC/C=C/CO[C@@H]2O[C@H](CO)[C@@H](O)[C@H](O)[C@H]2NC(C)=O)O[C@H](CO)[C@@H](O)[C@@H]1O`, the results for the Activity in assay [1] and in assay [3] were 13 and 80, respectively. In addition, the values for the half-maximal inhibitory concentration (IC50) in assay [2] and in assay [4] were 0.288 µM and 75 mM, respectively.

As to `CC(=O)N[C@H]1[C@H](OC/C=C\COC(=O)NCCNCCNC(=O)OC/C=C\CO[C@@H]2O[C@H](CO)[C@@H](O)[C@H](O)[C@H]2NC(C)=O)O[C@H](CO)[C@@H](O)[C@@H]1O`, the Activity in assay [1] is 25. Besides, the half-maximal inhibitory concentration (IC50) in assay [4] was 40 mM.

For the compound `CC(=O)N[C@H]1[C@H](OC/C=C\COC(=O)NCc2ccccc2)O[C@H](CO)[C@@H](O)[C@@H]1O`, the Activity in assay [1] amounted to 10. The compound also returned a concentration for half-maximal inhibition (IC50) in assay [4] of 100 mM.

In turn, `CC(=O)N[C@H]1[C@H](OC/C=C\COC(=O)NCc2cccc(CNC(=O)OC/C=C\CO[C@@H]3O[C@H](CO)[C@@H](O)[C@H](O)[C@H]3NC(C)=O)c2)O[C@H](CO)[C@@H](O)[C@@H]1O` came in with an Activity in assay [1] of 50. Besides, in assay [4], the IC50 was 20 mM.

In the case of `CC(=O)N[C@@H]1[C@@H](O)[C@H](O)[C@@H](CO)O[C@H]1O` [N-ACETYLGLUCOSAMINE], in assay [1], the Activity was determined as 1. The half-inhibitory concentration (IC50) in assay [2] came to 23 µM; in assay [4], 1000 mM.

Consider `CC(=O)N[C@H]1[C@H](OC/C=C\CO)O[C@H](CO)[C@@H](O)[C@@H]1O`, for which the Activity in assay [1] was determined as 2; in assay [3], 1.9. For the same compound, the results for the IC50 in assay [2] and in assay [4] were 12 µM and 500 mM, respectively.

Turning to `CCCNC(=O)OC/C=C\CO[C@@H]1O[C@H](CO)[C@@H](O)[C@H](O)[C@H]1NC(C)=O`, in assay [1], the Activity was determined as 4.2. This compound also gave an IC50 in assay [4] of 240 mM.
